Data reported in ChEMBL document CHEMBL1125880, “Structure-activity relationship of miltirone, an active central benzodiazepine receptor ligand isolated from Salvia miltiorrhiza Bunge (Danshen)” (J Med Chem, 1991).
pIC50: −log10 of the molar value.

What was measured:
[1] = target: GABA-A receptor; anion channel; assay: Potency related to miltirone (1) at the central benzodiazepine receptor was determined using [3H]flunitrazepam as radioligand; assay type: protein-complex assay
Procedure, shortened: (§1)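 Calf cerebral cortical membranes incubated 45 min at 0 °C with [³H]flunitrazepam (1 nM) in 50 mM Tris-HCl pH 7.4, final volume 500 μL. Terminated by dilution with ice-cold buffer, rapid GF/B filtration and washes; filter radioactivity counted by liquid scintillation. Nonspecific binding defined with 10 μM diazepam. IC50 = concentration giving 50% inhibition of specific binding; mean ± SD of (n) determinations in duplicate. Unstable compounds tested immediately after preparation.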

[2] = target: GABA-A receptor; anion channel; assay: inhibition of [3H]flunitrazepam binding to GABA-A central Benzodiazepine receptor of bovine cerebral cortex membrane; assay type: tissue-based, Bos taurus; procedure, shortened: as §1

Compound | pIC50 [1] | pIC50 [2]
CC(C)C1=Cc2ccc3c(c2C(=O)C1=O)CCCC3 | 6.05 | 
Cc1cc2ccc3c(c2oc1=O)CCCC3 | < 4.40 | 
CC(C)C1=Cc2cccc(C(=O)O)c2C(=O)C1=O | 5.37 | 
CC1=CCCc2c1ccc1c2C(=O)C(=O)C(C(C)C)=C1 |  | 5.36
CC1(C)CCCc2c1ccc1c2C(=O)C(=O)C=C1 | 5.00 | 
CC(C)C1=Cc2cccc(-c3ccccc3)c2C(=O)C1=O |  | 4.70
CC(C)C1=Cc2ccc3c(c2C(=O)C1=O)CCCC3(C)O (stereo not drawn) | 5.70 | 
O=C1C=Cc2ccc3c(c2C1=O)CCCC3 |  | 4.70
CC(C)C1=Cc2ccc3c(c2C(=O)C1=O)CC[C@@H](O)[C@]3(C)O | 4.77 | 
CC(C)C1=Cc2ccc3c(c2C(=O)C1=O)CCCC3(C)C [MILTIRONE] | 6.52 | 
C=Cc1cccc2c1C(=O)C(=O)C(C(C)C)=C2 |  | < 4.40
CC(C)C1=Cc2cc3c4c(c2C(=O)C1=O)CCCC4CC3 (stereo not drawn) | 7.30 | 
CC(C)C1=Cc2ccc3c(c2C(=O)C1=O)CC[C@H](O)[C@]3(C)O | 4.82 | 
CC(C)C1=Cc2ccccc2C(=O)C1=O | < 4.30 | 

Results, then the molecule that gave them:

pIC50 [1] | pIC50 [2] | Compound
6.51 |  | CC(C)C1=Cc2ccc3c(c2C(=O)C1=O)CCCCCC3
< 3.70 |  | CCc1cccc2c1C(=O)C(=O)C(C(C)C)=C2
6.40 |  | CC1=Cc2ccc3c(c2C(=O)C1=O)CCCC3(C)C
5.04 |  | CC(C)C1=Cc2ncc3c(c2C(=O)C1=O)CCCC3
< 4.52 |  | CCN(CC)C(=O)c1cccc2c1C(=O)C(=O)C(C(C)C)=C2
< 3.85 |  | CC(C)C1=CC2=C(CCCC2)C(=O)C1=O
6.49 |  | CC(C)C1=Cc2ccc3c(c2C(=O)C1=O)CCCC(=O)N3
6.64 |  | CC(C)C1=Cc2ccc3c(c2C(=O)C1=O)CCCCC3
6.25 |  | CC(C)C1=Cc2ccc3c(c2C(=O)C1=O)CCCC3=O
